ChEMBL document CHEMBL4765483 (J Med Chem, 2021)

The compounds below were run against Adenosine receptor A2a (Homo sapiens) (UniProt P29274) (assay: Displacement of [3H]ZM2421385 from adenosine A2A receptor expressed in human HeLa cell membranes at 1 uM incubated for 30 mins by scintillation counting method). Settings: Cell membrane.
Sequence of Adenosine receptor A2a (Homo sapiens) (P29274 whole entry): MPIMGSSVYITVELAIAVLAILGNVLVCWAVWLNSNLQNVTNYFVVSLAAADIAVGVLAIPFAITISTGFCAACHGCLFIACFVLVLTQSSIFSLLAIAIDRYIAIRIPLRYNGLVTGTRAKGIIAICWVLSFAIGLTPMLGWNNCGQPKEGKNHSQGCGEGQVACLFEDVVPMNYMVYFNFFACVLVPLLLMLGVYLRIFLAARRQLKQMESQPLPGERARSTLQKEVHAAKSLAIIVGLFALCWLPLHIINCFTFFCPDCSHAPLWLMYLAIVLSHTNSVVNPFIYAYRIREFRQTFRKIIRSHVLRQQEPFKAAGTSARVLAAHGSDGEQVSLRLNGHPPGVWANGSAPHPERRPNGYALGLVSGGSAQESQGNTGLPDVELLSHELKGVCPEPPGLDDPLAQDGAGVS

Row | Compound | inhibition [%]
1 | CC1=C(C(=O)NC(C)C)C(c2cccs2)NC(=O)N1 (racemic) | 22
2 | CCSC(=O)C1=C(C)NC(=O)NC1c1ccoc1 (racemic) | 1
3 | CC(=O)C1=C(C)NC(=O)NC1c1ccoc1 (racemic) | 1
4 | CCCOC(=O)C1=C(C)NC(=S)NC1c1ccoc1 (racemic) | 2
5 | CCN(CC)C(=O)C1=C(C)NC(=O)NC1c1ccco1 (racemic) | 9
6 | CC1=C(C(=O)OCc2ccccc2)C(c2ccoc2)NC(=S)N1 (racemic) | 16
7 | CC1=C(C(=O)NC(C)C)C(c2ccco2)NC(=O)N1 (racemic) | 1
8 | CCOP(=O)(OCC)C1=C(C)NC(=O)NC1c1ccco1 (racemic) | 4
9 | CCC(CC)OC(=O)C1=C(C)NC(=O)NC1c1ccco1 (racemic) | 3
10 | CC1=C(C(=O)OC2CCCC2)C(c2cccs2)NC(=O)N1 (racemic) | 20
11 | CC1=C(C(=O)OC2CCCCC2)C(c2ccoc2)NC(=O)N1 (racemic) | 3

Continued, values first:

Row | inhibition [%] | Compound
12 | 1 | CC1=C(C(=O)OC(C)(C)C)C(c2ccsc2)NC(=O)N1C (racemic)
13 | 1 | CC(=O)C1=C(C)NC(=O)NC1c1ccsc1 (racemic)
14 | 3 | COC(=O)C1=C(C)NC(=O)NC1c1ccoc1 (racemic)
15 | 11 | CCCC(=O)C1=C(C)NC(=O)NC1c1ccsc1 (racemic)
16 | 1 | CCSC(=O)C1=C(C)NC(=O)NC1c1ccsc1 (racemic)
17 | 2 | CC1=C(C(=O)SC(C)C)C(c2ccsc2)NC(=O)N1 (racemic)
18 | 2 | CCCOC(=O)C1=C(C)N(C)C(=O)NC1c1ccco1 (racemic)
19 | 16 | CC1=C(C(=O)OC(C)(C)C)C(c2ccoc2)NC(=O)N1C (racemic)
20 | 1 | CCC(C)OC(=O)C1=C(C)NC(=O)NC1c1ccsc1 (racemic)
21 | 13 | COC(=O)C1=C(C)N(C)C(=O)NC1c1ccsc1 (racemic)
22 | 7 | CC1=C(C(=O)OC(C)(C)C)C(c2cccs2)NC(=S)N1 (racemic)

Each compound was assayed against T1, Adenosine receptor A3 (Homo sapiens) (UniProt P0DMS8) (assay: Displacement of [3H]NECA from adenosine A3 receptor expressed in human HeLa cell membranes at 1 uM incubated for 180 mins by scintillation counting method). Settings: Cell membrane.
T1 sequence (whole entry): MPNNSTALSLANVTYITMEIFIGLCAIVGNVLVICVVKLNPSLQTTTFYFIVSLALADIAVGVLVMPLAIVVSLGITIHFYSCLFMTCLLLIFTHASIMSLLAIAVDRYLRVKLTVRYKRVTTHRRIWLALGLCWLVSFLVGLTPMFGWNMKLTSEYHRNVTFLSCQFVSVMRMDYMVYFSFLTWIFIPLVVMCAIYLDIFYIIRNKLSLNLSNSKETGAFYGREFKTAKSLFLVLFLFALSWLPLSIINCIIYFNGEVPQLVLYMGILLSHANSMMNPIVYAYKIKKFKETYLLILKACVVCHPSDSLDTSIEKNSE
Method in brief: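 hA3AR in HeLa membranes (3 pmol/mg protein) with 10 nM [3H]NECA (KD 8.7 nM); nonspecific binding with 100 μM R-PIA; incubated 180 min at 25 °C, washed, filtered, radioactivity counted.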

Row | Compound | inhibition [%]
23 | CC1=C(C(=O)NC(C)C)C(c2cccs2)NC(=O)N1 (racemic) | 1
24 | CCSC(=O)C1=C(C)NC(=O)NC1c1ccoc1 (racemic) | 1
25 | CC(=O)C1=C(C)NC(=O)NC1c1ccoc1 (racemic) | 2
26 | CCCOC(=O)C1=C(C)NC(=S)NC1c1ccoc1 (racemic) | 3
27 | CCN(CC)C(=O)C1=C(C)NC(=O)NC1c1ccco1 (racemic) | 19
28 | CC1=C(C(=O)OCc2ccccc2)C(c2ccoc2)NC(=S)N1 (racemic) | 20
29 | CC1=C(C(=O)NC(C)C)C(c2ccco2)NC(=O)N1 (racemic) | 4
30 | CCOP(=O)(OCC)C1=C(C)NC(=O)NC1c1ccco1 (racemic) | 4
31 | CCC(CC)OC(=O)C1=C(C)NC(=O)NC1c1ccco1 (racemic) | 1
32 | CC1=C(C(=O)OC2CCCC2)C(c2cccs2)NC(=O)N1 (racemic) | 1
33 | CC1=C(C(=O)OC2CCCCC2)C(c2ccoc2)NC(=O)N1 (racemic) | 1

Further lines, results first:

Row | inhibition [%] | Compound
34 | 14 | CC1=C(C(=O)OC(C)(C)C)C(c2ccsc2)NC(=O)N1C (racemic)
35 | 1 | CC(=O)C1=C(C)NC(=O)NC1c1ccsc1 (racemic)
36 | 2 | COC(=O)C1=C(C)NC(=O)NC1c1ccoc1 (racemic)
37 | 1 | CCCC(=O)C1=C(C)NC(=O)NC1c1ccsc1 (racemic)
38 | 2 | CCSC(=O)C1=C(C)NC(=O)NC1c1ccsc1 (racemic)
39 | 1 | CC1=C(C(=O)SC(C)C)C(c2ccsc2)NC(=O)N1 (racemic)
40 | 8 | CCCOC(=O)C1=C(C)N(C)C(=O)NC1c1ccco1 (racemic)
41 | 12 | CC1=C(C(=O)OC(C)(C)C)C(c2ccoc2)NC(=O)N1C (racemic)
42 | 7 | CCC(C)OC(=O)C1=C(C)NC(=O)NC1c1ccsc1 (racemic)
43 | 22 | COC(=O)C1=C(C)N(C)C(=O)NC1c1ccsc1 (racemic)
44 | 22 | CC1=C(C(=O)OC(C)(C)C)C(c2cccs2)NC(=S)N1 (racemic)

Each compound was assayed against T2, Adenosine receptor A2b (Homo sapiens) (UniProt P29275) (assay: Displacement of [3H]DPCPX from human adenosine A2B receptor expressed in HEK293 cell membranes at 1 uM incubated for 30 mins by scintillation counting method). Settings: Cell membrane.
T2 sequence (whole entry): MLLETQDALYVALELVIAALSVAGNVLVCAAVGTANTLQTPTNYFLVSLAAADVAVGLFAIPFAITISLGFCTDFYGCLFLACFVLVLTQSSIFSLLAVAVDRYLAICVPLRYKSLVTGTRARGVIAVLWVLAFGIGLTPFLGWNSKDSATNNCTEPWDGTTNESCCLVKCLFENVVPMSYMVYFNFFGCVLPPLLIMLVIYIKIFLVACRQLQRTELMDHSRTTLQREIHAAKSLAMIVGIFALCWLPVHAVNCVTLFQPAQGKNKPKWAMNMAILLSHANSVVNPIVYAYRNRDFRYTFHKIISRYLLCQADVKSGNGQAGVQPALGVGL

Row | Compound | inhibition [%]
45 | CCSC(=O)C1=C(C)NC(=O)NC1c1ccoc1 (racemic) | 1
46 | CC(=O)C1=C(C)NC(=O)NC1c1ccoc1 (racemic) | 15
47 | CCN(CC)C(=O)C1=C(C)NC(=O)NC1c1ccco1 (racemic) | 31
48 | CC1=C(C(=O)OCc2ccccc2)C(c2ccoc2)NC(=S)N1 (racemic) | 36
49 | CC1=C(C(=O)NC(C)C)C(c2ccco2)NC(=O)N1 (racemic) | 2
50 | CCOP(=O)(OCC)C1=C(C)NC(=O)NC1c1ccco1 (racemic) | 2
51 | CCC(CC)OC(=O)C1=C(C)NC(=O)NC1c1ccco1 (racemic) | 35
52 | CC1=C(C(=O)OC2CCCC2)C(c2cccs2)NC(=O)N1 (racemic) | 1
53 | CC1=C(C(=O)OC2CCCCC2)C(c2ccoc2)NC(=O)N1 (racemic) | 4

More lines, now with the values ahead:

Row | inhibition [%] | Compound
54 | 35 | CC1=C(C(=O)OC(C)(C)C)C(c2ccsc2)NC(=O)N1C (racemic)
55 | 24 | CC(=O)C1=C(C)NC(=O)NC1c1ccsc1 (racemic)
56 | 9 | CCCC(=O)C1=C(C)NC(=O)NC1c1ccsc1 (racemic)
57 | 17 | CCSC(=O)C1=C(C)NC(=O)NC1c1ccsc1 (racemic)
58 | 14 | CC1=C(C(=O)SC(C)C)C(c2ccsc2)NC(=O)N1 (racemic)
59 | 23 | CCCOC(=O)C1=C(C)N(C)C(=O)NC1c1ccco1 (racemic)
60 | 16 | CC1=C(C(=O)OC(C)(C)C)C(c2ccoc2)NC(=O)N1C (racemic)
61 | 39 | CCC(C)OC(=O)C1=C(C)NC(=O)NC1c1ccsc1 (racemic)
62 | 26 | COC(=O)C1=C(C)N(C)C(=O)NC1c1ccsc1 (racemic)
63 | 26 | CC1=C(C(=O)OC(C)(C)C)C(c2cccs2)NC(=S)N1 (racemic)

Same assay, conditions: Cell membrane, filed as antagonist

Row | Compound | inhibition [%]
64 | CC1=C(C(=O)NC(C)C)C(c2cccs2)NC(=O)N1 (racemic) | 40
65 | COC(=O)C1=C(C)NC(=O)NC1c1ccoc1 (racemic) | 42
66 | CCCOC(=O)C1=C(C)NC(=S)NC1c1ccoc1 (racemic) | 45

What follows are compounds tested against T3, Adenosine receptor A1 (Homo sapiens) (UniProt P30542) (assay: Displacement of [3H]DPCPX from human adenosine A1 receptor expressed in CHO cell membranes at 1 uM incubated for 60 mins by scintillation counting method). Settings: Cell membrane.
T3 sequence (whole entry): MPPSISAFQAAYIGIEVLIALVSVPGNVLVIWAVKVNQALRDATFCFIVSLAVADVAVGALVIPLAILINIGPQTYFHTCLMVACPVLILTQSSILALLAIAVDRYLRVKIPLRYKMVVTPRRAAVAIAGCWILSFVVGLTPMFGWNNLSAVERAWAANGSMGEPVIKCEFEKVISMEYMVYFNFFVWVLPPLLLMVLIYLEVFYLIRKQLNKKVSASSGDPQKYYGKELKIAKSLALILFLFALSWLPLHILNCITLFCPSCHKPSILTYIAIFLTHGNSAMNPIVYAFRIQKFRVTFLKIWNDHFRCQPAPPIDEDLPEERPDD

Row | Compound | inhibition [%]
67 | CC1=C(C(=O)NC(C)C)C(c2cccs2)NC(=O)N1 (racemic) | 2
68 | CCSC(=O)C1=C(C)NC(=O)NC1c1ccoc1 (racemic) | 3
69 | CC(=O)C1=C(C)NC(=O)NC1c1ccoc1 (racemic) | 6
70 | CCCOC(=O)C1=C(C)NC(=S)NC1c1ccoc1 (racemic) | 4
71 | CCN(CC)C(=O)C1=C(C)NC(=O)NC1c1ccco1 (racemic) | 11
72 | CC1=C(C(=O)OCc2ccccc2)C(c2ccoc2)NC(=S)N1 (racemic) | 25
73 | CC1=C(C(=O)NC(C)C)C(c2ccco2)NC(=O)N1 (racemic) | 3
74 | CCOP(=O)(OCC)C1=C(C)NC(=O)NC1c1ccco1 (racemic) | 3
75 | CCC(CC)OC(=O)C1=C(C)NC(=O)NC1c1ccco1 (racemic) | 2
76 | CC1=C(C(=O)OC2CCCC2)C(c2cccs2)NC(=O)N1 (racemic) | 9
77 | CC1=C(C(=O)OC2CCCCC2)C(c2ccoc2)NC(=O)N1 (racemic) | 15

Other lines, results leading:

Row | inhibition [%] | Compound
78 | 18 | CC1=C(C(=O)OC(C)(C)C)C(c2ccsc2)NC(=O)N1C (racemic)
79 | 9 | CC(=O)C1=C(C)NC(=O)NC1c1ccsc1 (racemic)
80 | 8 | COC(=O)C1=C(C)NC(=O)NC1c1ccoc1 (racemic)
81 | 6 | CCCC(=O)C1=C(C)NC(=O)NC1c1ccsc1 (racemic)
82 | 11 | CCSC(=O)C1=C(C)NC(=O)NC1c1ccsc1 (racemic)
83 | 24 | CC1=C(C(=O)SC(C)C)C(c2ccsc2)NC(=O)N1 (racemic)
84 | 3 | CCCOC(=O)C1=C(C)N(C)C(=O)NC1c1ccco1 (racemic)
85 | 21 | CC1=C(C(=O)OC(C)(C)C)C(c2ccoc2)NC(=O)N1C (racemic)
86 | 5 | CCC(C)OC(=O)C1=C(C)NC(=O)NC1c1ccsc1 (racemic)
87 | 24 | COC(=O)C1=C(C)N(C)C(=O)NC1c1ccsc1 (racemic)
88 | 22 | CC1=C(C(=O)OC(C)(C)C)C(c2cccs2)NC(=S)N1 (racemic)
